Calb FLC: C. albicans growth modulation with fluconazole; C. albicans CaCi-2 (fluconazole-resistant clinical isolate) + fluconazole, Alamar Blue growth, 48 h; growth inhibition, % (no concentration beside the values); actives 0.57% (n = 300,000);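 active = growth inhibition above about 58% in most replicates, limit read from the data, passing the limit was not always enough; inconclusive = exactly half the replicates above a set limit; inactive = most replicates below a set limit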;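 also: all wells also contain fluconazole at 8 µg/ml as a sub-toxic cotreatment; 0% = median of DMSO wells and 100% = median of geldanamycin control wells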
HSF1 inh: HSF1 inhibition; NIH3T3-HGL HSE-luciferase, MG132-induced, luminescence 8 h; hits give low values; activity change, negative = inhibition, % at 7.5 µM (by protocol); actives 0.77% (n = 300,000);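 active = more than half of replicate wells show activity change below -50%, luminescence cut by over half; inconclusive = some wells, but at most half, below -50%; inactive = no replicate well below -50%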;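 also: luciferase reports HSF-1 transcriptional activity via heat shock element; 0% = median of DMSO wells and -100% = zero luminescence signal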
HSF1 activator: increases HSF-1 driven luciferase reporter signal; NIH3T3-HGL HSF-1 luciferase reporter, MG132, 8 h; 100% = twice DMSO control signal; activation, % at 9 µM; actives 1.7% (n = 300,000); AID 504408;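 active = mean replicate activation of at least 50% with a set share of replicates each reaching 50%; inconclusive = only one of those two conditions met; inactive = mean below 50% and too few replicates reaching it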;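 also: 0% = median of the neutral control wells and 100% = twice that signal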
HIF act: HIF pathway transcriptional activation. U2OS HRE-luciferase reporter, luminescence; normalized: DMSO 0%, desferrioxamine 100%. activation, % at 7.5 µM (by protocol). actives 0.32% (n = 300,000);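 active = mean activation of at least 10% of the iron chelator positive control signal, with at least half of replicates also reaching 10%; inconclusive = mean and replicate majority disagree about reaching 10%; inactive = mean and most replicates under 10%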
T cruzi repl: T. cruzi replication inhibition; T. cruzi beta-gal in NIH3T3, luminescence, 90 h; actives 1.4% (n = 300,000); inhibition, % (no concentration beside the values);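 active = mean inhibition across valid replicates above about 55%, limit read from the data; inconclusive = mean below that limit but half or more replicates reach it; inactive = mean below it, under half of replicates reach it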;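 also: signal also drops with host cell toxicity which is not excluded here; 0% = plate median of DMSO wells and 100% = zero luminescence signal; higher percent means less beta-gal luminescence so fewer parasites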
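compound dosing = single 50 nL compound addition per well in DMSO | material = NIH/3T3 host cells with β-galactosidase reporter T. cruzi | input = 5,000 host fibroblasts per well | timing = ≥90 h infection period, 3 h prior cell attachment | read-out basis = percent inhibition of parasite-derived β-gal signal | detection = GalScreen β-gal luminescence, detergent lysis, 60 min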
Numbers without * were called inactive; ? = inconclusive; . = no result shown. Rows were chosen to be rich in hits. Some 4.4% of all compounds tested hit in one or more screens of this group.

SMILES	Calb FLC	HSF1 inh	HSF1 activator	HIF act	T cruzi repl
Cc1ccccc1NC(=O)COC(=O)CCc1nc2ccccc2c(=O)[nH]1	-5	4	-1	-1	-3
COC(=O)C1Cc2c([nH]c3ccccc23)C2(CCN(Cc3ccccc3)CC2)N1 (stereo not drawn)	-24	-7	19	0	71*
COc1ccccc1OCc1cc(C(=O)NCc2ccc(N3CCCC3=O)cc2)no1	14	2	7	0	2
N#C/C(=C\c1ccc([N+](=O)[O-])cc1)c1ccccn1	2	49	73*	4	40
CC(C)(C)n1nnnc1C(c1ccc(F)cc1)N(Cc1ccc(F)cc1)Cc1ccco1 (stereo not drawn)	14	7	19	0	34
S=C(Nc1cc(Cl)cc(Cl)c1)N1CCN(c2ccccn2)CC1	-4	.	.	.	.
CCOc1ccc(C(=O)Nc2cc(S(=O)(=O)Nc3ccccc3Cl)ccc2N2CCOCC2)cc1	3	-2	3	0	30
Cc1ccc(C2CCN(C(=S)NC3CCCCC3)C2)cc1 (stereo not drawn)	-13	-2	-14	1	-12
CCOC(=O)c1sc(NC(=O)c2sccc2C)cc1C	-16	42	73*	0	17
CCc1c(C)sc2nc(C(C)C)nc(SCC(=O)N3CCc4ccccc4C3)c12	-4	11	16	0	35
Cc1ccc2[nH]c(C(=O)N3CCOCC3)cc2c1	23	0	1	1	-4
O=C(O)C1CCCCC1C(=O)Nc1cccc(C(=O)N2CCCCC2)c1 (stereo not drawn)	3	-56*	-65	0	-16
C=CCn1c2ccccc2c2nn(C)c(=S)nc21	10	5	-6	-1	6
Clc1cc(Br)ccc1OCCOCCN1CCCC1	-33	-3	-5	0	59*
Cc1ccc(-c2cc(C(=O)NCc3ccco3)no2)cc1	-15	23	37	2	-13
COCCCNC(=O)CNC(=O)c1nn(-c2ccc(OC)cc2OC)c(=O)c2ccccc12	-4	-6	2	0	13
C/C(=N\Nc1cccc2cccnc12)c1ccccc1O	3	30	54*	2	-37
COC(=O)C1=C(C)N(C)C(=O)NC1c1cc(Cl)c(O)c(OC)c1 (stereo not drawn)	5	14	20	692*	2
C[C@H](NC(=O)[C@@H]1CSC2c3ccccc3C(=O)N21)C(=O)NCCc1ccc(F)cc1 (stereo partly drawn)	.	7	-1	0	9
CC1Cc2cc(S(=O)(=O)N3CCC(C(=O)Nc4ccccn4)CC3)ccc2N1C(=O)C1CCC1 (stereo not drawn)	-9	-5	-5	0	-9
Cc1c(C(=O)N2CCC(n3nccc3NC(=O)C3CC3)CC2)[nH]c2ccc(Cl)cc12	-1	-1	-7	1	12
CCCCn1c(=O)[nH]c(=O)c2c1nc(-c1cc(Br)c(OCC)c(OC)c1)n2C	2	-6	5	0	0
Cc1nc(N2CCN(Cc3ccccc3)CC2)nc2c1C(=O)CC(C)C2 (stereo not drawn)	-4	-8	-3	0	71*
CCOC(=O)C1CCN(C(=O)CCS(=O)(=O)c2ccc3c(c2)CC(C)N3C(=O)CC)CC1 (stereo not drawn)	-4	-62*	-71	0	7
COc1ccccc1OCC(=O)N/N=C/c1c(O)ccc2ccccc12	-13	-3	-19	18*	-7
SMILES	Calb FLC	HSF1 inh	HSF1 activator	HIF act	T cruzi repl
COc1ccc(N2CCN(C(=O)CCCN3C(=O)c4cccc5cccc(c45)C3=O)CC2)cc1	8	-2	4	0	75*
CC1(C)Cc2c(sc3nc(C4CCCCC4)n(N)c(=O)c23)CO1	16	-3	-1	0	-11
CSc1cccc(CN(C)C(=O)C2CCC(=O)N(CCCN3CCCC3=O)C2)c1 (stereo not drawn)	-3	23	26	3	11
CCOc1ccc(-n2cc(C(=O)N3CCC(C)CC3)c3cc(OC)c(OC)cc3c2=O)cc1	13	23	66*	1	-1
O=C(CSc1nc(Nc2ccccc2)nc(N2CCOCC2)n1)Nc1ccc([N+](=O)[O-])cc1	27	5	19	0	57*
Nc1ccccc1Nc1cc(-c2ccccc2)nn1-c1cccc(Cl)c1	-14	4	4	0	58*
Cc1cc(C2(c3cc(C)c(NC(=O)CN4CCOCC4)c(C)c3)CCCCC2)cc(C)c1NC(=O)CN1CCOCC1	-7	-57*	-66	0	9
Cc1cccc(NS(=O)(=O)c2cc([N+](=O)[O-])ccc2C)n1	-2	-1	9	-1	0
COc1ccc(OCC(=O)N2CCN(c3cccc(Cl)c3)CC2)cc1	1	-1	-12	-1	4
Cn1cc(/C=C(\NC(=O)c2ccccc2)C(=O)NCCN2CCOCC2)c2ccccc21	-1	4	5	-1	10
FC(F)(F)c1cc(-c2ccc(Cl)cc2)nc(NCc2cccnc2)n1	1	1	17	0	70*
O=C(Nc1cccc(-c2nc3ccccc3o2)c1)c1cccnc1	4	7	23	0	-12
Cc1cc(NC(=O)CCCn2cnc([N+](=O)[O-])n2)no1	-8	-4	-9	0	58*
COc1ccc(N2CSC3=C(C#N)C(c4cccs4)CC(=O)N3C2)cc1 (stereo not drawn)	-10	-6	-11	3	-8
Cc1c(C)n(CCCN(C)C)c2ncnc(Nc3ccc(F)cc3)c12	7	-10	14	-9	61*
O=C(Nc1ccccc1)C1=C[C@@H](C2CC2)C[C@@H](OCc2ccc(CO)cc2)O1	0	4	13	2	15
Cc1cccc(/C=C/C(=O)c2ccc(NC3=NCCCS3)cc2)c1	.	44	74*	4	55*
CCc1ccc(NC(=O)C2CCC(CNC(=O)[C@@H]3Cc4ccccc4CN3)CC2)cc1 (stereo partly drawn)	.	-66*	-72	-2	3
O=C(Nc1ccc2c(c1)OCO2)c1ccc2c(c1)OCO2	1	12	39	0	-8
O=C(Nc1ncccc1O)c1ccc2c(c1)OCO2	7	8	12	9.7*	-17
COC(C[C@H]1O[C@H]1[C@H](O)[C@@H](C)OCc1ccccc1)OC	-2	-1	8	1	-5
Cc1ccc(NC(=O)CN(C)Cc2nc3ccccc3c(=O)[nH]2)c(Br)c1	-11	24	53*	0	20
CCOCCOC(=O)C1=C(C)NC2=C(C(=O)CC(c3cccs3)C2)C1c1ccsc1 (stereo not drawn)	3	4	13	0	24
COc1ccc(-c2cc(C(F)(F)F)n3ncc(C(=O)N4CCc5ccccc5C4)c3n2)cc1	-6	15	35	-1	63*
